Test results from ChEMBL document CHEMBL1147237, “Two new epimeric pairs of acetogenins bearing a carbonyl group from Annona cherimolia seeds” (J Nat Prod, 2003).
Converted amounts (≈) assume the structure as drawn.

What was measured:
[1] = (§1) Toxicity in brine shrimp larvae; type: organism-based; settings: artemia, in vivo
A549 = test: Cytotoxicity against human A549 cells after 7 days by MTT assay; type: functional; settings: A549, 168 h, read-out: LD50 (the source's name)
In short: (§2)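 Seven-day in vitro MTT cytotoxicity assay run by a cancer-center cell culture laboratory under standard protocols, using A-549 (human lung carcinoma), MCF-7 (human breast carcinoma), HT-29 (human colon adenocarcinoma), A-498 (human kidney carcinoma) and PC-3 (human prostate) cells. Isolated compounds were tested.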

MCF7 = test: Cytotoxicity against human MCF7 cells after 7 days by MTT assay; type: functional; settings: MCF7, 168 h, read-out: LD50 (the source's name); in short: as §2
HT-29 = test: Cytotoxicity against human HT-29 cells after 7 days by MTT assay; type: functional; settings: HT-29, 168 h, read-out: LD50 (the source's name); in short: as §2
A498 = test: Cytotoxicity against human A498 cells after 7 days by MTT assay; type: functional; settings: A498, 168 h, read-out: LD50 (the source's name); in short: as §2
PC-3 = test: Cytotoxicity against human PC3 cells after 7 days by MTT assay; type: functional; settings: PC-3, 168 h, read-out: LD50 (the source's name); in short: as §2
MIA PaCa-2 = test: Cytotoxicity against human MIAPaCa2 cells after 7 days by MTT assay; type: functional; settings: MIA PaCa-2, 168 h, read-out: LD50 (the source's name)
Artemia = test: as §1; type: organism-based; settings: in vivo

CCCCCCCCCCCC[C@@H](O)[C@H]1CC[C@H]([C@H](O)CCCC(=O)CCCCCCCCC2=CC(C)(O)OC2=O)O1 (mixture of isomers)
LC50 [1]: 0.375 µg/mL
CC50 (A549): 1.26 µg/mL
CC50 (MCF7): 0.303 µg/mL
CC50 (HT-29): 0.193 µg/mL
CC50 (A498): 0.93 µg/mL
CC50 (PC-3): 0.198 µg/mL
CC50 (MIA PaCa-2): 0.00312 µg/mL

CCCCCCCCCCCC[C@@H](O)[C@H]1CC[C@H]([C@H](O)CCCC(=O)CCCCCC[C@@H](O)CC2=CC(C)(O)OC2=O)O1 (mixture of isomers) [ANNOMOLON B/34-EPI-ANNOMOLON B]
LC50 (Artemia): 7 ×10⁻² ug/ml
CC50 (A549): 1.37 µg/mL
CC50 (MCF7): 0.047 µg/mL
CC50 (HT-29): 0.0719 µg/mL
CC50 (A498): 0.377 µg/mL
CC50 (PC-3): 0.0553 µg/mL
CC50 (MIA PaCa-2): 0.00748 µg/mL

COc1cccc2c1C(=O)c1c(O)c3c(c(O)c1C2=O)C[C@@](O)(C(=O)CO)C[C@@H]3O[C@H]1C[C@H](N)[C@H](O)[C@H](C)O1 [DOXORUBICIN]
CC50 (A549): 0.00113 µg/mL (≈ 0.00208 µM)
CC50 (MCF7): 0.0182 µg/mL (≈ 0.0335 µM)
CC50 (HT-29): 0.0128 µg/mL (≈ 0.0235 µM)
CC50 (A498): 0.00226 µg/mL (≈ 0.00416 µM)
CC50 (PC-3): 0.0502 µg/mL (≈ 0.0924 µM)
CC50 (MIA PaCa-2): 0.00262 µg/mL (≈ 0.00482 µM)
